Experiments:
Liver = experiment: Stability in mouse liver microsomes at 1 uM after 3 to 30 mins by LC-MS/MS analysis; format: ADME
Procedure, shortened: (§1)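 Liver microsomes at 0.5 mg/mL (human or mouse) in 100 mM potassium phosphate, pH 7.4, with 1 μM compound, prewarmed 10 min at 37 °C. Reaction started with NADPH (10 mM) and stopped at 0, 3, 6, 9, 15 and 30 min with ice-cold methanol holding tolbutamide internal standard. Centrifuged 10 min at 4 °C; supernatant analysed by LC-MS/MS.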

Liver microsome = experiment: Stability in human liver microsomes at 1 uM after 3 to 30 mins by LC-MS/MS analysis; format: ADME; procedure, shortened: as §1

Compound: O=C(NO)c1ccc2c(c1)C[C@H](Nc1nccc(-c3cccnc3)n1)CC2
- Stability (Liver): Stable
- Stability (Liver microsome): Stable

Reference: ChEMBL document CHEMBL3351740, “Identification of a novel aminotetralin class of HDAC6 and HDAC8 selective inhibitors” (J Med Chem, 2014)
